Screening results deposited in PubChem BioAssay by The Scripps Research Institute Molecular Screening Center.
TAAR1 antagonist = antagonists of human TAAR1. Q96RJ0. CHO RD-HGA16 TAAR1, Fluo-8 calcium fluorescence, antagonist. inhibition, % at 3 µM. 360,000 compounds, 1.5% hits. AID 624466;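 active = inhibition above a per-plate cutoff, the mean inhibition of test compounds on that plate plus 3 SD, cut at about 49% in these data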;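 note: 0% = DMSO plus EC80 beta-PEA response and 100% = DMSO alone without agonist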
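Test system: RD-HGA16 CHO cells with stable hTAAR1 and Gα16 / Probe or stimulus: EC80 β-phenethylamine stimulus / Times: seeding 17-24 h prior, 75-min 37 °C, 30-min RT dye loading / Detection: Fluo-8 calcium-sensitive fluorescence / Read-out basis: % inhibition scaled between DMSO and EC80 PEA controls / Repeats: singlicate, one well per test compound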
GPR7 antag = antagonists of human GPR7 (neuropeptides B/W receptor 1). P48145. GPR7-expressing cells, fluorescence antagonist assay. inhibition, % at 4.4 µM. 290,000 compounds, 1.1% hits. AID 1861; in the data active = inhibition above about 16%, passing the limit was not always enough;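 note: cells stimulated with the agonist NPW; 0% = agonist with vehicle and 100% = vehicle without agonist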
Target sequence (P48145 whole entry, looked up): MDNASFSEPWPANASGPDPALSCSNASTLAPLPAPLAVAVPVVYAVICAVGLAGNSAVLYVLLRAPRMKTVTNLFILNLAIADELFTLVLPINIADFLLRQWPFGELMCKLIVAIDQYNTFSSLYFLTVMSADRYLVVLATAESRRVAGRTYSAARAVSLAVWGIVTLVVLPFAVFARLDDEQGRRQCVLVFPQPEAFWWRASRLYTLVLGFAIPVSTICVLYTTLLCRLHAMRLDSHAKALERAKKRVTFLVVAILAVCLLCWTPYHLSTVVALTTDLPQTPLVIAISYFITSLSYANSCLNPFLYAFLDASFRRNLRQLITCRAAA
CHO parental Ca = counter-screen for OX1R antagonists: effect in parental CHO cells; inhibition, % at 5.6 µM; 330,000 compounds, 0.63% hits; parental CHO-K1, ATP-induced calcium, Fluo-8 fluorescence;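 active = inhibition above that plate's mean sample inhibition plus 3 SD, cut at about 26% in these data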;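 note: 0% = ATP-challenged DMSO wells and 100% = DMSO wells without ATP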
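Material: Parental CHO cells | Reagent: ATP | Compound dosing: Single nominal dose of 5.6 µM per compound | Detection: Intracellular calcium via Fluo-8 no-wash fluorescent dye | Read-out: % inhibition of ATP-induced calcium mobilization | Benchmarks: Low control ATP plus DMSO, high control DMSO only | Replicates: Singlicate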
TAAR1 agonist = human TAAR1 agonism. Q96RJ0. CHO RD-HGA16 TAAR1, Fluo-8 calcium fluorescence; vehicle wells 0%, saturating PEA agonist 100%. activation, % at 3 µM. 360,000 compounds, 0.99% hits. AID 624467;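 active = activation above the mean activation of all test compounds in the run plus 3 SD, cut at about 38% in these data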
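test system = CHO RD-HGA16 cells carrying human TAAR1 plus Gα16 | schedule = 17-24 h seeding, 75 min 37 °C dye, 30 min RT | compound dosing = 3 µM single concentration | control set = DMSO and PEA EC100 | replicates = n 1 | signal = Fluo-8 fluorescence, 5 s baseline then 140 s kinetic read | measure = percent activation vs PEA EC100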
OX1R antag-1 = blocks the human orexin 1 receptor. O43613. AID 434989. CHO/OX1R cells, Fluo-8 calcium fluorescence, orexin A. inhibition, % at 5 µM. 330,000 compounds, 0.43% hits;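 active = inhibition above its plate's threshold, mean inhibition of all tested compounds on the plate plus 3 SD, cut at about 37% in these data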;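 note: 0% = orexin A challenge wells and 100% = SB-334867-A antagonist wells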
OX1R antag-2 = antagonists of human orexin 1 receptor (OX1R) | inhibition, % at 6.6 µM | OX1R-expressing cells, FRET antagonist read-out | 330,000 compounds, 1.8% hits | AID 485270; in the data active = inhibition mostly above about 38%, no sharp cut-off; inactive = mostly below about 40%;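 note: 0% = agonist challenge alone and 100% = reference antagonist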
* hit, by the source's call; / = no result shown. Compounds with a hit are over-represented: about 4.5% of the library has one in this group of screens.

SMILES	TAAR1 antagonist	GPR7 antag	CHO parental Ca	TAAR1 agonist	OX1R antag-1	OX1R antag-2
Nn1cnnc1N/N=C/c1cccc(Cl)c1Cl	-6	-17	/	4	/	/
Cc1ccc(C2c3c(-c4ccccc4O)n[nH]c3C(=O)N2Cc2ccncc2)cc1 (centres undefined)	3	20*	-14	10	-36	19
c1ccc(CN2CCN(c3ncnc4c3[nH]c3ccccc34)CC2)cc1	47	0	46*	21	3	33
OC(c1nc2ccccc2[nH]1)C(O)c1nc2ccccc2[nH]1 (centres undefined)	-13	-10	-16	5	-18	-8
Cc1ccc(N2C(=O)N(CC(=O)C(C)(C)C)c3ccccc3S2(=O)=O)cc1	/	6	/	/	/	/
O=c1oc2ccc(C#CC3(O)CCCCC3)cc2cc1-n1cc(C2(O)CCCCC2)nn1	53*	/	-7	27	3	6
CC(=O)N1c2ccc(S(=O)(=O)N3CCCC3)cc2CC1C(=O)NCc1ccccc1F (centres undefined)	-4	-13	-13	3	0	17
O=C(N/N=C\c1cn(-c2ccccc2)nc1-c1ccccc1)c1ccc(Br)o1	54*	-8	5	11	2	59
CCCNC(=O)COc1ccc(S(=O)(=O)Nc2ccc(C)cc2)cc1	-24	5	-9	40*	-10	5
Cc1ccc(SCc2c(C(=O)N/N=C/c3ccncc3)nnn2-c2nonc2N)cc1	50*	-3	-7	12	-11	-4
Clc1ccc(-c2cn3c(n2)-c2ccccc2C3)cc1Cl	2	-3	-21	-3	-9	51*
Clc1ccc(Cc2ccc(SCc3ccccc3)nn2)c(Cl)c1	50*	-2	1	15	-21	16
c1ccc(-n2nnnc2-c2cnc(-c3ccncc3)nc2-c2cccs2)cc1	7	-14	-11	-2	21	46*
Cc1ccc2c(c1)sc(-c1ccc(N(C)C)cc1)[n+]2C	14	19	42*	1	10	40*
CCOc1cc(CNCCO)cc(Br)c1OCc1ccccc1Cl	18	10	4	46*	10	0
COc1ccccc1N1CCN(S(=O)(=O)c2ccc(F)cc2)CC1	3	-5	-5	38*	-13	-1
CCCCC(=O)Nc1ccc(NC(=O)C2CC2)nc1	1	19	2	4	-4	17
CCc1nc(Nc2ccccc2F)c2oc3ccccc3c2n1	-9	-10	-30	12	-31	44*
O=C(N/N=C/c1ccc([N+](=O)[O-])cc1)c1[nH]ncc1Br	-6	-2	-5	4	-13	58*
Cc1ccc(F)c(N=Cc2c(O)c3ccccc3oc2=O)c1	5	-15	-7	-1	-4	51*
COc1cccc(NC(=O)c2ccccc2N2C(=O)C3C4C=CC(C4)C3C2=O)c1 (centres undefined)	-25	-2	-16	1	-2	24
Cc1cc(Br)cn2c(Cc3cccc(F)c3)c(-c3ccco3)nc12	-23	/	/	4	/	/
COc1nc(NC(C)(C)C)nc(Oc2ccc(=O)n(C)n2)n1	-1	-2	-5	1	-10	-1
NNc1nc(Nc2ccc([N+](=O)[O-])cc2)nc(N2CCCCCC2)n1	-19	-6	-17	5	-28	14
O=C(c1ccccc1)N1CCC2CCN(CCc3ccccc3)CC21 (centres undefined)	-26	/	/	0	/	/
Cc1cc(NC(=O)c2ccc([N+](=O)[O-])cc2)n(CCC#N)n1	-1	-6	9	-1	-4	46*
CCN(Cc1ccccc1)c1ccc(/C=N/N=C(N)N)cc1	-12	-7	-7	2	-27	3
CN(C(=O)COC(=O)CSc1ccc(C(N)=O)cc1[N+](=O)[O-])C1CCCCC1	7	/	-2	4	-13	47*
